Data set [1] deals with T1, Corticotropin-releasing factor receptor 1 (Homo sapiens, UniProt P34998).
T1 sequence (P34998 whole entry): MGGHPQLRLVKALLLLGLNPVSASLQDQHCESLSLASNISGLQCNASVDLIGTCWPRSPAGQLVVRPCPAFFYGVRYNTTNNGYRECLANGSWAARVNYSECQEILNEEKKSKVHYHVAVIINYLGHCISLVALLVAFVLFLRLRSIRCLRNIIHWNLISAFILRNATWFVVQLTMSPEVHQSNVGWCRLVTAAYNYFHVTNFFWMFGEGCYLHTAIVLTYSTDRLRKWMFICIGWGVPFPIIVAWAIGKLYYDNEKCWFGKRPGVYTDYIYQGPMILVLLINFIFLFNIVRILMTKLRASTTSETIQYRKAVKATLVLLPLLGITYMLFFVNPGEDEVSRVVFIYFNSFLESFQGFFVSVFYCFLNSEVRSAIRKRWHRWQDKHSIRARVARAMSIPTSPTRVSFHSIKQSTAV
Put plainly: Displacement of [125I]-Tyr0-sauvagine from human CRF1 receptor expressed in HEK293T cells after 2 hrs by scintillation counting. The format is cell-based, HEK-293T.

Data set [2] addresses T2, Corticotropin-releasing factor receptor 2 (Homo sapiens) (UniProt Q13324).
T2 sequence (whole entry): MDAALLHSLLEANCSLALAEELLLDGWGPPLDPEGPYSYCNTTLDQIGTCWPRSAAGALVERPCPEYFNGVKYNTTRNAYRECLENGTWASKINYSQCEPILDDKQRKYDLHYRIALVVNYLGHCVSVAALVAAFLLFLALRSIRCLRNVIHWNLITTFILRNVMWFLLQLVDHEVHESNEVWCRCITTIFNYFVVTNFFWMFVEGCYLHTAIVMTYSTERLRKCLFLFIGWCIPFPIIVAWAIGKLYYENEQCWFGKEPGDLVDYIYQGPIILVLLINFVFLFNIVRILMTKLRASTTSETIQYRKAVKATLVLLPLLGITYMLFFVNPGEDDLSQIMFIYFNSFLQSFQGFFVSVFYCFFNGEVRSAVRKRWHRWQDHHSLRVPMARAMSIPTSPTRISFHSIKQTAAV
Description: Displacement of [125I]-antisauvagine-30 from human CRF2 receptor expressed in HEK293T cells at 1 uM after 2 hrs by scintillation counting. In kind it is cell-based. To be noted: HEK-293T. Summed up: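 Competition binding at 23 °C on HEK293T cells transfected with human CRF2 receptor. Each ligand tested at 1 μM against the radiotracer [125I]antisauvagine-30. Read-out is mean % displacement of specific radiotracer binding, n = 2.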

The subject of data set [3] is Brain. Description: Drug uptake in cynomolgus monkey brain assessed as whole-brain time-activity curve by MicroPET imaging analysis. The conditions noted are these: in vivo. In kind it is ADME, tissue-based, Macaca fascicularis.
A short description of data set [4]: Lipophilicity, logP of the compound at pH 7.4. In kind it is physicochemical. To be noted: buffer. In outline:
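Octanol/aqueous buffer shake-flask partition at pH 7.4, done on the 18F-labelled radioligands; mean ± SD of n = 4.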

Each structure is given as a SMILES string. pKi: −log10 of the molar value.

The compound `CCN(C)c1cc(C)nc2c1N(CCCCF)C(=O)CN2c1ccc(C(C)C)cc1Br` showed a pKi in data set [1] of 7.86. On the same count and under the same terms, next, `CCCCN(CC)c1cc(C)nc2c1NC(=O)CN2c1ccc(Br)cc1Cl`: 8.57. As to `CCCCN(CC)c1cc(C)nc2c1NC(=O)CN2c1ccc(Br)cc1C`, in data set [2], the inhibition was found to be 5.9%. In data set [1], this compound gave a pKi of 8.36. The corresponding values for `CCCCN(CC)c1cc(C)nc2c1NC(=O)CN2c1ccc(C)cc1Br` are 5.5% and 8.36. Consider `CC[C@H](C)[C@H](NC(=O)[C@@H](NC(=O)[C@H](CC(=O)O)NC(=O)[C@H](CC(C)C)NC(=O)[C@H](CC(C)C)NC(=O)[C@H](CC(C)C)NC(=O)[C@H](CCCN=C(N)N)NC(=O)[C@H](CC(N)=O)NC(=O)[C@H](CC(N)=O)NC(=O)[C@H](C)NC(=O)[C@H](C)NC(=O)[C@H](CCC(N)=O)NC(=O)[C@H](CCC(N)=O)NC(=O)[C@H](CCCCN)NC(=O)[C@H](CCC(=O)O)NC(=O)[C@H](CCCCN)NC(=O)[C@H](CCC(=O)O)NC(=O)[C@H](CCC(N)=O)NC(=O)[C@H](CCCCN)NC(=O)[C@H](CCC(=O)O)NC(=O)[C@@H](NC(=O)[C@H](CCC(=O)O)NC(=O)[C@@H](NC(=O)[C@H](CCSC)NC(=O)[C@H](CCCCN)NC(=O)[C@H](CCCN=C(N)N)NC(=O)[C@H](CC(C)C)NC(=O)[C@H](CC(C)C)NC(=O)[C@H](CCC(=O)O)NC(=O)[C@H](CC(C)C)NC(=O)[C@H](CO)NC(=O)[C@H](CC(C)C)NC(=O)[C@H](CC(=O)O)NC(=O)[C@@H](NC(=O)[C@H](CO)NC(=O)[C@@H](NC(=O)[C@@H]1CCCN1C(=O)[C@@H]1CCCN1C(=O)CNC(=O)[C@@H]1CCC(=O)N1)[C@@H](C)CC)[C@@H](C)CC)[C@@H](C)CC)[C@@H](C)CC)[C@@H](C)O)C(=O)O`, for which, in data set [2], the inhibition was 100%.

In the case of `Cc1cc(N(C)C)c2c(n1)N(c1ccc(C(C)C)cc1Br)CC(=O)N2`, the negative-log Ki (pKi) in data set [1] is 6.74. As to `CCCCN(CC)c1cc(C)nc2c1NC(=O)CN2c1ccc(C)cc1C`, in data set [2], the inhibition was 6.8%. In addition, in data set [1], the pKi was 8.41.

Turning to `CCCCN(CC)c1cc(C)nc2c1NC(=O)CN2c1ccc(C(C)C)cc1Br`, in data set [2], the inhibition was determined as 0.7%. Besides, the pKi in data set [1] is 8.62. The corresponding values for `CCCCN(CC)c1cc(C)nc2c1NC(=O)CN2c1ccc(Br)cc1Br` are 9.4% and 8.89. In data set [1], `Cc1cc(N(C)C)c2c(n1)N(c1ccc(C(C)C)cc1Br)CC(=O)N2CCF` had a pKi of 7.23. Still for that read-out and setting: next, `Cc1cc(N(C)C)c2c(n1)N(c1ccc(C(C)C)cc1Br)CC(=O)N2C/C=C/CF`: 7.85; `CCN(CC)c1cc(C)nc2c1N(CCF)C(=O)CN2c1ccc(C(C)C)cc1Br`: 8.14; `CCCCN(CC)c1cc(C)nc2c1NC(=O)CN2c1ccc(C)cc1Cl`: 8.36. The same measure, in the same setting: the figure for `Cc1cc(N(C)C)c2c(n1)N(c1ccc(C(C)C)cc1Br)CC(=O)N2CCCCF` is 7.67. The same measure, in the same setting: next, `CCCCN(CC)c1cc(C)nc2c1NC(=O)CN2c1ccc(I)cc1C`: 8.47. `CCCCN(CC)c1cc(C)nc2c1NC(=O)CN2c1ccc(OC)cc1C`: the inhibition in data set [2] was -2.3%. In addition, in data set [1], the negative-log Ki (pKi) was 8.40. For the compound `CCCCN(CC)c1cc(C)nc2c1NC(=O)CN2c1ccc(Cl)cc1C`, in data set [1], the pKi is 8.27.

Regarding `CCCCN(CC)c1cc(C)nc2c1NC(=O)CN2c1ccc(Br)cc1CC`, the inhibition in data set [2] was determined as 2.1%. Also, the pKi in data set [1] was 8.60. As to `CCCCN(CC)c1cc(C)nc2c1NC(=O)CN2c1ccc(Cl)cc1Br`, in data set [1], the pKi is 8.60. As for `CCCCN(CC)c1cc(C)nc2c1NC(=O)CN2c1ccc(Cl)cc1Cl`, the inhibition in data set [2] came to 0.9%. The compound further showed a pKi in data set [1] of 8.47. `CCN(C)c1cc(C)nc2c1NC(=O)CN2c1ccc(C(C)C)cc1Br` gave a pKi in data set [1] of 7.79.

In the case of `CCCN(CCC)c1cc(C)nc2c1NC(=O)CN2c1ccc(C(C)C)cc1Br`, the negative logarithm of the Ki (pKi) in data set [1] was 8.51. As to `CCN(C)c1cc(C)nc2c1N(CCCC[17F])C(=O)CN2c1ccc(C(C)C)cc1Br`, the SUV entry in data set [3] is recorded as “<= 1”. In data set [4], the logD was 2.22. For `CCCCN(CC)c1cc(C)nc2c1NC(=O)CN2c1ccc(C(C)(C)C)cc1Br`, the inhibition in data set [2] was -3.8%. The compound further showed a negative logarithm of the Ki (pKi) in data set [1] of 8.38. The compound `Cc1cc(N(C)C)c2c(n1)N(c1ccc(C(C)C)cc1Br)CC(=O)N2CCCC[17F]` had a logD in data set [4] of 2.19.

The compound `CCCCN(CC)c1cc(C)nc2c1N(C)C(=O)CN2c1ccc(Br)cc1Br` had a pKi in data set [1] of 8.62. As to `CCCN(CCC)c1cc(C)nc2c(-c3cnc(N(C)C)cc3C)c(C)nn12`, the inhibition in data set [2] amounted to 23.8%.

Source of the values: ChEMBL document CHEMBL3627705 (Bioorg Med Chem Lett, 2015).
